In ChEMBL document CHEMBL4007421, “Discovery and Preclinical Characterization of 3-((4-(4-Chlorophenyl)-7-fluoroquinoline-3-yl)sulfonyl)benzonitrile, a Novel Non-acetylenic Metabotropic Glutamate Receptor 5 (mGluR5) Negative Allosteric Modulator for Psychiatric Indications” (J Med Chem, 2017):
≈ marks a conversion by molar mass, not a printed value. Calls of active or inactive are those of the source. No cut-off for these calls is given here.

Legend:
[1] = Volume of distribution in female Crl:CD(SD) rat at 0.5 mg/kg, iv; format: ADME, organism-based; conditions: in vivo
Summary of the method: (§1)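 Single-dose PK: i.v. and oral dosing in Crl:CD(SD) rats and beagle dogs, plus a pilot oral nasogastric study in Cynomolgus monkeys using a Type IV lipid formulation. Rat i.v. vehicle was 80% cosolvent. Monkeys were fasted from 2 h before until 2 h after dosing, n=3 per sex. Rats also received [14C]-labelled compound orally at 50 mg/kg, with total radioactivity followed. Parameters are means; monkey values are medians.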

Rattus norvegicus [2] = experiment: Anxiolytic activity in po dosed Wistar rat assessed as reduction in ultrasonic vocalization; format: functional
[3] = Terminal elimination half life in fasted female cynomolgus monkey at 9 mg/kg, po administered as single dose; format: ADME, organism-based, Macaca fascicularis; conditions: in vivo, read-out: beta t1/2 (converted); summary of the method: as §1
[4] = Cmax in female Crl:CD(SD) rat at 4.5 mg/kg, po; format: ADME, organism-based; set-up: dose 4.5 mg/kg, route oral; conditions: in vivo
Rattus norvegicus [5] = experiment: Anxiolytic activity in Wistar rat assessed as increase in water drinking time during punished period at 10 mg/kg, po qd measured after first dosing by Vogel punished drinking conflict test; format: functional, organism-based
Summary of the method: (§2)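 Vogel punished-drinking test in rats after 24 h water deprivation, with 60 s unpunished drinking; oral 10 mg/kg given once daily for 19 days, vehicle group dosed only on Day 19 as first-dose control; plasma sampled right after test; n=10 per group; ANOVA with Duncan post-hoc.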

[6] = Clearance in male beagle dog at 0.5 mg/kg, iv administered as infusion; format: ADME, organism-based, Canis lupus familiaris; conditions: in vivo
[7] = Plasma concentration in Wistar rat at 0.5 mg/kg, po after 75 mins; format: ADME, organism-based
Summary of the method: (§3)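 Plasma levels taken right after the Vogel test (~75 min after oral dose) following single oral doses in lipid-based formulations; data pooled from four experiments; mean±SD.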

[8] = AUC in fasted female beagle dog at 1 mg/kg, po; format: ADME, organism-based, Canis lupus familiaris; conditions: in vivo
[9] = Aqueous solubility of the compound at pH 7.4; format: physicochemical
[10] = Plasma concentration in Wistar rat at 1 mg/kg, po after 75 mins; format: ADME, organism-based; summary of the method: as §3
[11] = Plasma concentration in Wistar rat at 10 mg/kg, po qd for 19 days during Vogel punished drinking conflict test; format: ADME, organism-based; summary of the method: as §2
[12] = Clearance in female Crl:CD(SD) rat at 0.5 mg/kg, iv; format: ADME, organism-based; conditions: in vivo
[13] = Terminal elimination half life in fasted male cynomolgus monkey at 9 mg/kg, po administered as single dose; format: ADME, organism-based, Macaca fascicularis; conditions: in vivo, read-out: beta t1/2 (converted); summary of the method: as §1
[14] = AUC(0 to 8 hrs) in fasted female cynomolgus monkey at 9 mg/kg, po administered as single dose; format: ADME, organism-based, Macaca fascicularis; set-up: time < 6 hr, dose 9 mg/kg, route oral; conditions: in vivo
[15] = AUC in male beagle dog at 0.5 mg/kg, iv administered as infusion; format: ADME, organism-based, Canis lupus familiaris; conditions: in vivo
Cytochrome P450 2C9 = Cytochrome P450 2C9 (Homo sapiens, UniProt P11712); experiment: Inhibition of CYP2C9 in human liver microsomes; format: ADME
Cytochrome P450 2C9, sequence (P11712 whole entry, the tested form may be a part): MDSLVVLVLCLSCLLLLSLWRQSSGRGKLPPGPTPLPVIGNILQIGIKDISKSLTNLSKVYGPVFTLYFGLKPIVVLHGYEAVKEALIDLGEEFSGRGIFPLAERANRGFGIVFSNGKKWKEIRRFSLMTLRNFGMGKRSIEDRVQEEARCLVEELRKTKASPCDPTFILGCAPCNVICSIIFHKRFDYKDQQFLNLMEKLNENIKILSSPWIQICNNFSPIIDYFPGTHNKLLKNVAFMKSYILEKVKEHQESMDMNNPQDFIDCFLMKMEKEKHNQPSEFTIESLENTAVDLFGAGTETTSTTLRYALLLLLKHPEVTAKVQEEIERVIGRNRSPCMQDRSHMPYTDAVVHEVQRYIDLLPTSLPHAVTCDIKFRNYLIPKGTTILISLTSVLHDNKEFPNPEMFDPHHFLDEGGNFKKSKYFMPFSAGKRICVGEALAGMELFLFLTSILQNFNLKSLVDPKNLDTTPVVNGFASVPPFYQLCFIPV

[16] = Tmax in male beagle dog at 0.5 mg/kg, iv administered as infusion; format: ADME, organism-based, Canis lupus familiaris; conditions: in vivo; summary of the method: as §1
[17] = Tmax in female beagle dog at 0.5 mg/kg, iv administered as infusion; format: ADME, organism-based, Canis lupus familiaris; conditions: in vivo; summary of the method: as §1
[18] = Cmax in female beagle dog at 0.5 mg/kg, iv administered as infusion; format: ADME, organism-based, Canis lupus familiaris; set-up: dose 0.5 mg/kg, route intravenous; conditions: in vivo
[19] = Plasma concentration in po dosed Wistar rat dosed 1 hr prior to first daily trial by Morris water maze test; format: ADME, organism-based
[20] = target: T1, Metabotropic glutamate receptor 5 (Rattus norvegicus, UniProt P31424); experiment: Displacement of [3H]M-MPEP from mGluR5 in Sprague-Dawley rat cerebrocortical membranes after 60 mins
T1 sequence (P31424 whole entry): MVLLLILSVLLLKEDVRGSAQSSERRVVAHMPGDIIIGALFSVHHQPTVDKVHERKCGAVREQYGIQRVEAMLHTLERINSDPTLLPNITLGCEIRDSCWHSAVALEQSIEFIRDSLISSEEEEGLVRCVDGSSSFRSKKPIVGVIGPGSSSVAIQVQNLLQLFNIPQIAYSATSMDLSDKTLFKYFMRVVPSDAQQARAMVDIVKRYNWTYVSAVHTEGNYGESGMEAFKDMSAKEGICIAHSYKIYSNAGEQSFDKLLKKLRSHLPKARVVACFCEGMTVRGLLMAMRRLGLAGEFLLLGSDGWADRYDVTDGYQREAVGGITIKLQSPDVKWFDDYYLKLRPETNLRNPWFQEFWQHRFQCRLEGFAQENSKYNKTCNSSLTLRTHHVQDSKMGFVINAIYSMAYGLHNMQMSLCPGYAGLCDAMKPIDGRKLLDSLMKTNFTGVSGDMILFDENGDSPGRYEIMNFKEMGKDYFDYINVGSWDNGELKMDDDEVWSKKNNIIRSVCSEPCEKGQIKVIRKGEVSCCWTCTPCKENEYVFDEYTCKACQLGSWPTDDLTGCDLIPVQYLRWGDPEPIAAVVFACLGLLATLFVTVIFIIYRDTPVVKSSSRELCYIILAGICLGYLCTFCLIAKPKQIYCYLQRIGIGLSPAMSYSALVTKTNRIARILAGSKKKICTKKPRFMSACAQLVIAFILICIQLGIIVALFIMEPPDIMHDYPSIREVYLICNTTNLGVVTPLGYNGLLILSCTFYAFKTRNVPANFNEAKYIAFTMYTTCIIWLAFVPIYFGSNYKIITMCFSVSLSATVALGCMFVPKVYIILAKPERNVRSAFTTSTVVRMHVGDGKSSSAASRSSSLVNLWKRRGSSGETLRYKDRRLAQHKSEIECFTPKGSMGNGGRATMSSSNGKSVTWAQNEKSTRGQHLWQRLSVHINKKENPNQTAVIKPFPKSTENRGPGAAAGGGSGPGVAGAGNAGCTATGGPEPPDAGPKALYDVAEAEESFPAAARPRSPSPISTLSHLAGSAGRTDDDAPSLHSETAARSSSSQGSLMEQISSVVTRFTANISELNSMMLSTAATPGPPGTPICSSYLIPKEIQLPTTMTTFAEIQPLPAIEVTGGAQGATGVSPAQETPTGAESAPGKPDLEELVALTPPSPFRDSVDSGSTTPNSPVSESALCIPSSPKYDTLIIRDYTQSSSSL

Plasma = experiment: Plasma concentration in Wistar rat at 30 mg/kg, po administered as single dose; format: ADME, organism-based; conditions: in vivo
[21] = Tmax in fasted female beagle dog at 1 mg/kg, po; format: ADME, organism-based, Canis lupus familiaris; conditions: in vivo; summary of the method: as §1
Rattus norvegicus [22] = experiment: (§4) Toxicity in po dosed Harlan-Wistar rat assessed as decrease in spontaneous locomotor activity photocell-based activity monitor test; format: organism-based; conditions: in vivo
Summary of the method: (§5)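 Male Wistar rats were given 0, 10, 30 or 50 mg/kg p.o. Spontaneous locomotor activity (ambulatory movement) was recorded in a photocell-based activity monitor.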

[23] = as §4; format: organism-based; conditions: Harlan-Wistar, in vivo; summary of the method: as §5
[24] = Terminal elimination half life in female Crl:CD(SD) rat at 0.5 mg/kg, iv; format: ADME, organism-based; conditions: in vivo, read-out: beta t1/2 (converted); summary of the method: as §1
[25] = AUC in fasted male beagle dog at 1 mg/kg, po; format: ADME, organism-based, Canis lupus familiaris; conditions: in vivo
Cytochrome P450 2D6 = Cytochrome P450 2D6 (Homo sapiens, UniProt P10635); experiment: Inhibition of CYP2D6 in human liver microsomes; format: ADME
Cytochrome P450 2D6, sequence (P10635 whole entry): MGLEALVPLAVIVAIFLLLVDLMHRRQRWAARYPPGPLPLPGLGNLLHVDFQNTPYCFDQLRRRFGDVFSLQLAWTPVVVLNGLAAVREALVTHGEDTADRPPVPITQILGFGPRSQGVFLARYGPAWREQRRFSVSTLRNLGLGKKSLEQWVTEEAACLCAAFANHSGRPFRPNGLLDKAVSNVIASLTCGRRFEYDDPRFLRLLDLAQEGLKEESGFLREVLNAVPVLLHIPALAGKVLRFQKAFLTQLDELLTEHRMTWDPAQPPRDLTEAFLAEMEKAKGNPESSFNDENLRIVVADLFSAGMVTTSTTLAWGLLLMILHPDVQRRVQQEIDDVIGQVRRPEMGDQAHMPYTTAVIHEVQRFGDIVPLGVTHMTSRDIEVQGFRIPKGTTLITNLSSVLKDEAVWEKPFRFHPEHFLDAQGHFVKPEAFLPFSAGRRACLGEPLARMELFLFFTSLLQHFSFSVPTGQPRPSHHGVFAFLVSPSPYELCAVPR

Rattus norvegicus [26] = experiment: Anxiolytic activity in Wistar rat assessed as increase in water drinking time during punished period at 10 mg/kg, po qd for 19 days by Vogel punished drinking conflict test; format: functional, organism-based; summary of the method: as §2
[27] = Terminal elimination half life in male Crl:CD(SD) rat at 0.5 mg/kg, iv; format: ADME, organism-based; conditions: in vivo, read-out: beta t1/2 (converted); summary of the method: as §1
[28] = AUC in female Crl:CD(SD) rat at 4.5 mg/kg, po; format: ADME, organism-based; conditions: in vivo
MDR1 = experiment: Apparent inward permeability in MDCK2-MDR1 cells; format: ADME, cell-based, Canis lupus familiaris; conditions: dog, MDCK-MDR1
Liver = experiment: Intrinsic clearance in human liver microsomes at 2.5 uM assessed per gram of liver; format: ADME, microsome
[29] = Plasma protein binding in rat; format: ADME, cell-free; conditions: read-out: PPB (converted)
[30] = Volume of distribution in male beagle dog at 0.5 mg/kg, iv administered as infusion; format: ADME, organism-based, Canis lupus familiaris; conditions: in vivo; summary of the method: as §1
[31] = AUC(0 to 8 hrs) in fasted male cynomolgus monkey at 9 mg/kg, po administered as single dose; format: ADME, organism-based, Macaca fascicularis; set-up: dose 9 mg/kg, time < 6 hr, route oral; conditions: in vivo
[32] = Cmax in fasted male cynomolgus monkey at 9 mg/kg, po administered as single dose; format: ADME, organism-based, Macaca fascicularis; set-up: dose 9 mg/kg, route oral; conditions: in vivo
Cytochrome P450 1A2 = target: T2, Cytochrome P450 1A2 (Homo sapiens, UniProt P05177); experiment: Inhibition of CYP1A2 in human liver microsomes; format: ADME
T2 sequence (P05177 whole entry): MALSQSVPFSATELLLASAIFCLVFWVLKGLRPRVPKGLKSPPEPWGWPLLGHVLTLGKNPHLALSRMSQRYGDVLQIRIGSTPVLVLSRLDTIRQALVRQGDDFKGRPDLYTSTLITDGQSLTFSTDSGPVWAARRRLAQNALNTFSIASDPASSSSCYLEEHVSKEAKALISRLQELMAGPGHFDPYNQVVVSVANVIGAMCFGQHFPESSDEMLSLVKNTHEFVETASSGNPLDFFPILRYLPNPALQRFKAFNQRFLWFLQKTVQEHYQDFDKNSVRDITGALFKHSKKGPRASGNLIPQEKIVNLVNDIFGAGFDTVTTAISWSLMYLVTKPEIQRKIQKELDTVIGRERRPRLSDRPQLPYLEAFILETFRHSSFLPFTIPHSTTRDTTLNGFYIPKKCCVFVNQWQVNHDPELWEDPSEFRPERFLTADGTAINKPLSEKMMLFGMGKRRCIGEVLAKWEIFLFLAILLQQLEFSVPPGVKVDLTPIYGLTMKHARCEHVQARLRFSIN

[33] = Terminal elimination half life in fasted female beagle dog at 1 mg/kg, po; format: ADME, organism-based, Canis lupus familiaris; conditions: in vivo, read-out: beta t1/2 (converted); summary of the method: as §1
[34] = target: T1, Metabotropic glutamate receptor 5; experiment: Negative allosteric modulation of mGluR5 in E17 Sprague-Dawley rat primary neuronal cultures assessed as reduction of DHPG-induced cytosolic Ca2+ influx after 10 to 20 mins by fluo-4/AM-dye based fluorometric analysis; format: functional

For `N#Cc1cccc(S(=O)(=O)c2cnc3cc(F)ccc3c2-c2ccc(Cl)cc2)c1`, which Vd [1] is on record?
The Vd was 9.6 L/kg.

What about the Activity (Rattus norvegicus [2]) of the same compound?
Its Activity is “Dose-dependent effect”.

What about the ED50 (Rattus norvegicus [2]) of the same compound?
Its ED50 is 1.5 mg/kg.

What about the half-life [3] of the same compound?
Its half-life is 2.1 h.

And the Cmax [4]?
Its Cmax is 650 nM.

What about the Activity (Rattus norvegicus [5]) of the same compound?
The Activity was “Active”.

What about the clearance [6] of the same compound?
The clearance was 6.43 mL/min/kg.

What about the concentration at 1.25 h [7] of the same compound?
Its concentration at 1.25 h is 34.8 nM.

What about the AUC [8] of the same compound?
The AUC was 1.68 µM·h.

What about the solubility [9] of the same compound?
The solubility was 10 µg/mL (≈ 23.6 µM).

And the concentration at 1.25 h [10]?
The concentration at 1.25 h was 99 nM.

And the concentration at 456 h [11]?
The concentration at 456 h was 513 nM.

What about the clearance [12] of the same compound?
Its clearance is 14.3 mL/min/kg.

And the half-life [13]?
Its half-life is 1.4 h.

What about the AUC(0-t) at 6 h [14] of the same compound?
Its AUC(0-t) at 6 h is 0.087 µM·h.

What about the AUC [15] of the same compound?
Its AUC is 3.07 µM·h.

What about the IC50 (Cytochrome P450 2C9) of the same compound?
Its IC50 is greater than 10000 nM.

What about the Tmax [16] of the same compound?
The Tmax was 0.5 h.

And the Tmax [17]?
The Tmax was 0.5 h.

What about the Cmax [18] of the same compound?
The Cmax was 1140 nM.

And the concentration at 1 h [19]?
Its concentration at 1 h is 986 nM.

And the Ki [20]?
Its Ki is 55.3 nM.

And the concentration (Plasma)?
Its concentration is 986 nM.

And the Tmax [21]?
The Tmax was 0.83 h.

What about the Activity (Rattus norvegicus [22]) of the same compound?
Its Activity is “Dose-dependent effect”.

What about the ED50 (Rattus norvegicus [22]) of the same compound?
The ED50 was 50 mg/kg.

What about the NOAEL [23] of the same compound?
Its NOAEL is 30 mg/kg.

And the half-life [24]?
Its half-life is 7.79 h.

And the AUC [25]?
Its AUC is 1.86 µM·h.

And the IC50 (Cytochrome P450 2D6)?
Its IC50 is greater than 10000 nM.

What about the Activity (Rattus norvegicus [26]) of the same compound?
Its Activity is “Active”.

And the half-life [27]?
Its half-life is 5.13 h.

What about the AUC [28] of the same compound?
The AUC was 7.3 µM·h.

And the Papp (MDR1)?
The Papp was 11.5 ×10⁻⁶ cm/s.

And the CLint (Liver)?
The CLint was 0.31 mL/min/g.

And the fraction unbound [29]?
The fraction unbound was 0.0027.

And the Vd [30]?
Its Vd is 8.6 L/kg.

What about the AUC(0-t) at 6 h [31] of the same compound?
The AUC(0-t) at 6 h was 0.132 µM·h.

What about the Cmax [32] of the same compound?
Its Cmax is 57 nM.

What about the IC50 (Cytochrome P450 1A2) of the same compound?
Its IC50 is greater than 10000 nM.

What about the half-life [33] of the same compound?
The half-life was 10.7 h.

What about the IC50 [34] of the same compound?
Its IC50 is 19 nM.
